T cruzi repl: blocks replication of Trypanosoma cruzi | T. cruzi beta-gal in NIH3T3, luminescence, 90 h | inhibition, % (test concentration not listed) | actives 1.4% (n = 300,000) | AID 1885;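 active = mean inhibition across valid replicates above about 55%, limit read from the data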;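 also: signal also drops with host cell toxicity which is not excluded here; 0% = plate median of DMSO wells and 100% = zero luminescence signal; higher percent means less beta-gal luminescence so fewer parasites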
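Assay system: NIH/3T3 host cells with β-galactosidase reporter T. cruzi; input: 5,000 host fibroblasts per well; compound: single 50 nL compound addition per well in DMSO; timing: ≥90 h infection period, 3 h prior cell attachment; measured by: GalScreen β-gal luminescence, detergent lysis, 60 min; evaluation: percent inhibition of parasite-derived β-gal signal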
CSC inhib: cancer stem cell inhibition. cancer stem cell-like cells viability, luminescence. inhibition, % at 7.5 µM. actives 1.1% (n = 300,000); in the data active = inhibition above about 75%; tested in HMLE shEcad cells
Mdm2-MdmX inh: inhibitors of human Mdm2/MdmX interaction | O15151+Q00987 | SaOS-2 split-luciferase Mdm2/MdmX complementation, luminescence | inhibition, % at 8 µM | actives 3% (n = 330,000) | AID 485346;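 active = inhibition of at least 50% at 8 µM in the primary screen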
Target sequence (O15151 whole entry, looked up): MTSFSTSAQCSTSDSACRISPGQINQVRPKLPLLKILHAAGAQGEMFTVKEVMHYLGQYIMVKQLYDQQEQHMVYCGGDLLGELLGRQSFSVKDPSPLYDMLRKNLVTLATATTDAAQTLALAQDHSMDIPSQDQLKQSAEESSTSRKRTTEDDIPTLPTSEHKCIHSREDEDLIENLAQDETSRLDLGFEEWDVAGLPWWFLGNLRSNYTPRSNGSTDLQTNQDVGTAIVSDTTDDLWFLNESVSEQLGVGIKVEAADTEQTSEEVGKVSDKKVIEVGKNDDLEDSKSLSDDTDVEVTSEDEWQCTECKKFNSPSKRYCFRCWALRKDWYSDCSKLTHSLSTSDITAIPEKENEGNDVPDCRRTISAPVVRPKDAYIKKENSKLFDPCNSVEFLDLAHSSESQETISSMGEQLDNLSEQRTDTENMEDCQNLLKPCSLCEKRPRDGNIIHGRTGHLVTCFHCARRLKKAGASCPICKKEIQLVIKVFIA
Target sequence (Q00987 whole entry, looked up): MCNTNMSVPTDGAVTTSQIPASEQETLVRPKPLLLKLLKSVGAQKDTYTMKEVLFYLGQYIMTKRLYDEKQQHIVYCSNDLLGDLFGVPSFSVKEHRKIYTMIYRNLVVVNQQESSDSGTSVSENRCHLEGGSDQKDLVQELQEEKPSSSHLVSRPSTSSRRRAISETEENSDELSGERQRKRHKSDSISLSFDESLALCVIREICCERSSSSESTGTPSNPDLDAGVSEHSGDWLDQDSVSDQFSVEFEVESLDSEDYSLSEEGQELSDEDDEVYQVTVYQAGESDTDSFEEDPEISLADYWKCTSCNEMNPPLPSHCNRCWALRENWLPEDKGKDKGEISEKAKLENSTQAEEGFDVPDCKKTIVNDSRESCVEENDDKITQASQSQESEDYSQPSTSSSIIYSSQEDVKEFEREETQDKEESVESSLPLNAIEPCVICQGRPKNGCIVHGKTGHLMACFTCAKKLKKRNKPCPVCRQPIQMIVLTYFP
Beta apoptosis: blocks beta cell apoptosis; actives 0.8% (n = 300,000); protection from apoptosis, % (concentration not given with the values); INS-1E cytokine-induced death, ATP luminescence, 48 h; percent of positive-control rescue, neutral wells zero; AID 435005;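 active = Every replicate reaches about 75%, or at least half do and their mean reaches it too, limit read from the data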;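 also: 0% = cytokine-treated negative control wells and 100% = positive control rescue; higher means more ATP so stronger rescue from cytokine killing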
Lmaj promast: Leishmania major promastigote growth inhibition. Leishmania major promastigotes, resazurin fluorescence viability. inhibition, % at 10 µM. actives 9% (n = 200,000); in the data active = inhibition above about 50%;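 also: promastigotes grown with compound for 44 hours at 28 °C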
SKKanGAS inh: SKKanGAS growth inhibition | S. pyogenes SKKanGAS, kanamycin growth, BacTiter-Glo, 6 h | inhibition, % at 7.5 µM | actives 1.3% (n = 300,000);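 active = mean replicate score, as percent of positive control median, at least 50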;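 also: strain carries kanamycin resistance gene driven by streptokinase promoter and grows in 40 µg/ml kanamycin; loss of luminescence reflects streptokinase promoter inhibition or plain growth inhibition; 0% = median of DMSO wells and 100% = positive control at its reference dose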
An asterisk follows results filed as active; · = no result shown. Shown are actives, neighbours in structure and some others; about 9.4% of the full set was active somewhere.

SMILES	T cruzi repl	CSC inhib	Mdm2-MdmX inh	Beta apoptosis	Lmaj promast	SKKanGAS inh
CCCOc1ccc(Cc2c(Cl)nc(SC)nc2OC)cc1	-10	25	-11	18	-3	53*
O=C(Nc1nc2ccccc2n1Cc1ccccc1)c1ccco1	21	21	49	14	73*	55*
CN(C)CCCn1c(NCc2ccc3c(c2)OCO3)nc2ccccc21	-4	-13	11	-4	66*	2
COc1ccc(-n2c(CN3CCN(c4ccccc4OC)CC3)nc3ccc([N+](=O)[O-])cc3c2=O)c(OC)c1	16	·	12	·	·	2
CCc1ccc2c(c1)/C(=C/C(=O)c1cccs1)C(=O)N2	-1	50	47	-11	101*	-7
COc1ccc(-c2csc(NC(=O)C3CC(=O)N(Cc4ccccc4)C3)n2)cc1OC (stereo not given)	16	·	29	2	·	3
CC(C)(CNC(=O)C1CCN(S(=O)(=O)c2cc([N+](=O)[O-])ccc2Cl)CC1)N1CCOCC1	·	·	13	·	·	·
COc1ccc(Cl)cc1-n1c(C)cc(C=O)c1C	-9	-1	21	-3	78*	0
Cc1cc(C)nc(SCC(=O)N/N=C\C(Br)=C\c2ccccc2)n1	-55	·	-1	3	-3	-5
CCCCCCCCN1[C@@H](CC(=O)OCC)c2ccc(C(F)(F)F)cc2S1(=O)=O	61*	51	18	7	·	6
CCNc1c2c(nc3ccccc13)CC(C)(C)CC2=O	-13	8	12	1	58*	7
COc1cc(CN(C)CCc2ccccc2)ccc1OCc1ccccc1	63*	59	22	6	96*	4
COc1ccc(/C=N/n2c(N)nc(-c3ccccc3)c2-c2ccccc2)cc1	·	43	10	-6	57*	1
CCn1c(CNC(=O)C2CCCCC2)cc2cc(C)ccc21	-11	-11	16	6	·	-1
CCCCC(=O)N(CCOC)c1nnc(-c2ccccc2C)s1	28	39	-11	-3	9	7
Cc1ccc(C(C(=O)NC2CCCC2)N(Cc2ccco2)C(=O)CCC(=O)Nc2cc(C)on2)cc1 (stereo not given)	8	-15	-11	-1	82*	0
Fc1ccccc1-c1ccc(/C=N/Nc2nc3ccccc3[nH]2)o1	29	16	-34	18	97*	·
CCN(CC)CC(=O)Nc1ccc2c(c1)Nc1ccccc1CC2	29	22	24	0	52*	1
CC(=O)/C(=N/Nc1ccccc1[N+](=O)[O-])N1CCCc2ccccc21	3	16	26	4	·	-7
COc1ccc(-c2cc(=Nc3ccc(C)cc3)c3ccccc3o2)cc1	41	58	44	16	63*	17
Cc1ccc(C)c(N2CCN(C(=O)C34CC5CC(C3)CC(n3nnc(C)n3)(C5)C4)CC2)c1	41	-5	47	2	·	-8
N#Cc1cnc2nc(SCc3ccccc3)nn2c1	11	-10	-41	-1	·	4
CC(CCc1ccccc1)NC(=O)CSc1ccccc1 (stereo not given)	5	0	20	-2	52*	-8
O=C1CN(C(=O)COc2cccc(F)c2)c2ccccc2N1	3	·	5	5	-4	-6
O=C(c1ccccc1OCc1ccccc1Br)N1CCN(c2ncccn2)CC1	16	5	5	2	68*	-4
SMILES	T cruzi repl	CSC inhib	Mdm2-MdmX inh	Beta apoptosis	Lmaj promast	SKKanGAS inh
CC1CCN(C(=O)COC(=O)CCC(=O)c2ccc(Cl)cc2)CC1	·	7	15	-3	·	·
CC(C)C[C@H](NC(=O)c1nc[nH]c1C(=O)NCc1ccccc1)C(=O)OCc1ccccc1	2	-5	3	-11	17	54*
O=C(CNC(=O)c1ccc(S(=O)(=O)N2CCCC2)cc1)N/N=C/c1ccc(Cl)cc1Cl	7	·	26	-15	69*	5
COc1ccc(-c2nc(CS(=O)CC(=O)N3CCN(C)CC3)c(C)o2)cc1 (stereo not given)	-14	-8	23	-1	·	1
O=C(Nc1ccccn1)c1ccc(S(=O)(=O)N2CCCCC2)cc1	-10	-9	-2	·	·	0
CCN(CC(=O)Nc1c(F)cccc1F)C(=O)Cc1ccc(S(=O)(=O)N2CCOCC2)s1	·	·	2	·	·	·
Cc1ccc(NC(=O)CN(C)C(=O)COC(=O)[C@@H](NC(=O)c2ccccc2F)C(C)C)cc1	·	15	-21	-1	·	·
CN1CCC(N(C)S(=O)(=O)c2ccc(NC(=O)Cc3ccc(F)cc3)cc2)CC1	·	·	16	·	·	·
CCCCn1c(N)c(N(CC(C)C)C(=O)c2ccc3c(c2)NC(=O)C(C)S3)c(=O)[nH]c1=O (stereo not given)	-10	-17	-7	0	·	6
Cc1ccc(-c2nn(-c3ccccc3)cc2/C=N/NC(=O)CSc2nnc(C)n2-c2ccccc2)cc1	23	24	13	4	29	54*
COc1ccccc1CC(=O)OC(C)C(=O)Nc1ccc(S(=O)(=O)N2CCCCC2)cc1 (stereo not given)	·	·	16	0	·	·
CC(C)OC(=O)c1c(NC(=O)CCn2nnc3ccccc32)sc2c1CCCC2	32	0	18	5	28	2
O=C(CSc1ccc(Br)cc1)N1CCN(C(=O)c2ccco2)CC1	-8	-6	-1	0	-4	13
CN(C(=O)c1ccc(N2CCCCC2)c([N+](=O)[O-])c1)C1(C)CCS(=O)(=O)C1 (stereo not given)	12	3	21	1	·	-2
Cc1csc(NC(=O)c2ccc(COc3ccccc3)o2)n1	1	79*	-19	0	·	-3
C=CCc1ccccc1OCC(O)CN(C(C)C)C(C)C (stereo not given)	12	11	-4	2	100*	-1
CC[C@@]1(C(=O)OC)N[C@H](CN(C)C(=O)c2ccc(C)cc2)[C@@H]2C(=O)N(C)C(=O)[C@@H]21	·	·	13	·	·	·
O=C(N/C=C/c1ccc(Cl)cc1)NCc1ccc(Cl)cc1	12	-3	2	-6	60*	5
COc1ccc(-c2[nH]c(-c3cc(OC)c4c(c3)OCO4)nc2-c2ccccc2)cc1	46	73	26	8	89*	17
O=C(COC(=O)c1ccc2c(c1)OCCO2)NCCc1ccccc1	·	-25	-5	-2	·	·
CCOC(=O)c1ccc2c(c1)nc(SCC(=O)N1CCOCC1)n2CC	3	-8	-8	-5	-1	0
